Compound activity deposited in PubChem by Sanford-Burnham Center for Chemical Genomics.
mIAP activ: mouse IAP activation. muIAP, CDP-Star luminescence, 30 min; active compounds read high; 1 = vehicle-only enzyme signal, 0 = enzyme-free wells. activation factor at 10 µM. actives 0.24% (n = 330,000);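 active = activation factor of at least 2 at 20 µM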
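System: mouse IAP enzyme. Reagent: CDP-Star chemiluminescent phosphatase substrate. Benchmarks: DMSO wells, no-enzyme wells. Times: 30 min enzyme-substrate-compound incubation at room temperature. Detection: luminescence from enzymatic CDP-Star hydrolysis. Doses: test compounds delivered from DMSO solution.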
bIAP inhibitor: intestinal alkaline phosphatase (bovine) inhibition; purified bovine IAP, CDP-star luminescence, 30 min; inhibition, % at 20 µM; 190,000 tested, under 10 active;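 active = over 50% inhibition of intestinal alkaline phosphatase at 20 µM in the single-dose screen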
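System: Purified bovine intestinal alkaline phosphatase (IAP) enzyme | Input: IAP diluted 1/65,000,000 in the well | Also added: CDP-star chemiluminescent phosphatase substrate, 30 µM final | Dosing: 20 µM single dose | Times: Enzyme reaction for 30 min at room temperature | Detection: Luminescence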
hIAP activ: human IAP activation. P09923. purified human IAP, CDP-Star luminescence, 30 min; active compounds read high; 1 = vehicle-only enzyme, 0 = enzyme-free background. activation factor at 10 µM. actives 0.16% (n = 330,000);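 active = activation factor of the enzyme at least 2-fold when tested at 20 µM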
Target sequence (P09923 whole entry, looked up): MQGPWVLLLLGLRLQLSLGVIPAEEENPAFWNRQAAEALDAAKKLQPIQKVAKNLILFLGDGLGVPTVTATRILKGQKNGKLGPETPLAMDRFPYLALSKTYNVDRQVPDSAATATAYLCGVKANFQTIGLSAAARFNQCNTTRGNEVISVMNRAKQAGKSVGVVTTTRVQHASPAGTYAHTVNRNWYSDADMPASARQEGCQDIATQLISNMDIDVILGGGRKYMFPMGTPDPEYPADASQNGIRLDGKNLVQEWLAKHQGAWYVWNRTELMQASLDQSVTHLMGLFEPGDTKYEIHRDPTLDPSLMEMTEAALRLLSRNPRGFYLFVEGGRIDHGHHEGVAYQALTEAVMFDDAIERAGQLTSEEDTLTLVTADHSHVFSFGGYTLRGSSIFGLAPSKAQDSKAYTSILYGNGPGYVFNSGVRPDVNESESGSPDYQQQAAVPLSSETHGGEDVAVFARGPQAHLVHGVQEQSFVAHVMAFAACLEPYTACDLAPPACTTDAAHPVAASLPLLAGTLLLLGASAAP
mIAP block: blocks mouse intestinal alkaline phosphatase | purified mouse IAP, CDP-Star luminescence, 30 min | inhibition, % at 10 µM | actives 0.2% (n = 330,000) | AID 2806;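 active = inhibition of at least 40% at 10 µM in the primary screen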;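 also: plate controls were DMSO with enzyme for no effect and no enzyme wells for full effect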
bIAP act: increases bovine intestinal alkaline phosphatase activity | purified bovine IAP, CDP-star luminescence, 30 min; active compounds read high; fold of DMSO-control signal, blank-subtracted | activation factor at 20 µM | actives 0.17% (n = 200,000) | AID 1016;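 active = activation factor of 2 or more at 20 µM, a signal rise over negative controls twice the positive control's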
hIAP inh: blocks human intestinal alkaline phosphatase. purified IAP, CDP-Star luminescence, 30 min. actives 0.12% (n = 330,000). AID 2544. P09923. inhibition, % at 10 µM;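 active = inhibition reaching a set limit with compound at 10 µM in the primary screen, cut at about 35% in these data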;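 also: plate controls were DMSO wells with enzyme for no effect and no-enzyme buffer wells for full effect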
Starred values were filed as active, the others as inactive; i = inactive; · = no result shown. Sampled rows, rich in hits. Any-hit rate of the full collection: about 0.79%.

SMILES | mIAP activ | bIAP inhibitor | hIAP activ | mIAP block | bIAP act | hIAP inh
CCN1C(=O)/C(=C/C=C2/SCCN2C)SC1=S | 0.52 | 13 | 0.91 | 48* | 0.9 | 9
COc1ccc(C2Nc3ccc4ccccc4c3-c3c2c(=O)oc2ccccc32)cc1 (configuration not stated) | 1.1 | -248 | 1.1 | -8 | 3.5* | -14
COC(=O)C(C(=O)OC)c1ncc(C(F)(F)F)cc1Cl | 1 | -124 | 0.92 | -4 | 2.2* | 8
Oc1ccc(Br)cc1/C=N/NC(=S)NCCc1ccccc1 | 0.93 | · | 1.1 | 7 | · | -6
CCn1c(C)cc(/C=C2/SC(=S)NC2=O)c1C | 0.48 | 12 | 0.79 | 52* | 0.9 | 21
CC(C)NC[C@@H](O)c1ccc(O)c(O)c1 | 0.57 | 11 | 1.1 | 43* | 0.9 | -5
Cn1cccc1CC(=O)NNC(=S)Nc1ccc(Cl)cc1 | 0.96 | -4 | 2.1* | 4 | 1 | -110
COc1ccc(-c2nnn(CC(=O)N(Cc3cccs3)C(C)C(=O)NC3CCCC3)n2)cc1OC (configuration not stated) | 1.1 | -25 | 0.94 | -7 | 1.3 | 6
CCn1c(SCC(=O)Nc2ccccc2OC)nc(O)cc1=O | 0.96 | · | 1 | 4 | · | -5
O=C(C1CCCO1)N1CCN(C(=S)Nc2ccc(Cl)cc2)CC1 (configuration not stated) | 0.96 | -142 | 0.93 | 4 | 2.4* | 7
CCN(CC)c1ccc(CNCc2cccs2)cc1 | 1 | -5 | 1.2 | 0 | 1 | -15
O=C1NC(=S)S/C1=C\c1coc2ccc(O)cc2c1=O | 0.54 | · | 0.87 | 46* | · | 13
O=C(Nc1cccc(Cl)c1)N1CCN(C2c3ccccc3-c3ccccc32)CC1 | 2.1* | · | 0.84 | -109 | · | 16
CC(=O)C1=C(C)NC(SCC(=O)c2ccc(Cl)c(Cl)c2)=C(C#N)C1c1ccco1 (configuration not stated) | 0.8 | 3 | 0.65 | 20 | 1 | 35*
CCn1nc(C)c(/C=N/NC(=O)c2ccc3c(c2)c(C)c(C)n3Cc2ccccc2)c1C | 4.3* | i | 0.84 | -326 | 7* | 16
O=C(CSc1ccccn1)Nc1cccc2ccccc12 | 0.32 | 11 | 0.95 | 68* | 0.9 | 5
CC(C)n1c(C(O)c2ccc3c(c2)OCO3)nc2ccccc21 (configuration not stated) | 1 | -165 | 0.88 | 0 | 2.6* | 12
C[C@@H]1CN([C@H](C)CO)C(=O)c2cc(NC(=O)Nc3ccc(F)cc3)ccc2O[C@H]1CN(C)C(=O)Nc1ccc(C(F)(F)F)cc1 | 2* | · | 1.1 | -103 | · | -7
Cc1ccc(/C=C/C(=O)NC2=NCCS2)cc1 | 1 | 38 | 0.59 | -2 | 0.6 | 41*
COCCN(C(=O)Cc1cccs1)C(C(=O)NCc1ccc(OC)cc1)c1ccc(C(C)C)cc1 (configuration not stated) | 1.2 | -115 | 1.1 | -24 | 2.1* | -13
CC(C)c1ccc(NC(=O)NC2CC3CCC(C2)N3Cc2cccs2)cc1 (configuration not stated) | 1.2 | 20 | 1.1 | -20 | 0.8 | -13
COC(=O)[C@H](Cc1ccccc1)NC(=O)Cn1cnc(C(=O)Nc2ccc(C)c(C)c2)n1 | 1 | · | · | -3 | · | ·
Cc1csc2nc(O)c(C(=O)NC3CCCCC3C)c(=O)n12 (configuration not stated) | 0.95 | · | 1.1 | 4 | · | -5
O=C(NCc1ccco1)c1sc(=S)n2c1[nH]c(=O)c1ccccc12 | 0.6 | 12 | 0.91 | 40* | 0.9 | 9
C[C@@H]1O[C@@H](O[C@H]2[C@H](O)[C@@H](O)[C@H](Oc3c(-c4ccc(O)cc4)oc4cc(O)cc(O)c4c3=O)O[C@@H]2CO)[C@H](O)[C@H](O)[C@H]1O | 1.1 | · | 1 | -5 | · | -4
SMILES | mIAP activ | bIAP inhibitor | hIAP activ | mIAP block | bIAP act | hIAP inh
COc1ccc(C(C(=O)NC2CCCC2)N(C(=O)c2snc(-c3ccc(F)cc3)c2N)c2ccc(F)cc2)cc1 (configuration not stated) | 0.92 | 5 | 1.1 | 8 | 0.9 | -6
Cc1ccc2c(c1)C1C=CCC1C(C(=O)O)N2 (configuration not stated) | · | 7 | · | · | 0.9 | ·
COC(=O)c1ccc2c(c1)C(C)(C)C(/C=C/c1ccc(O)cc1)=[N+]2C | 0.89 | · | 0.5 | 12 | 0.2 | 50*
CC(C)N1C(=S)SC(C)(C)C1NO (configuration not stated) | 1 | -112 | 0.91 | -2 | 2.1* | 9
Cc1cccc(CNC(=O)C2CCC(=O)N(C3CC3)C2)c1 (configuration not stated) | 0.91 | · | 0.91 | 9 | · | 9
COc1cc(NC(=O)CN(c2cc(C)cc(C)c2)S(=O)(=O)c2c(C)noc2C)cc(OC)c1 | 3* | 10 | 0.88 | -198 | 0.9 | 12
CC(C)=CCc1c(O)ccc(C2COc3c(CC=C(C)C)c(O)cc(O)c3C2=O)c1O (configuration not stated) | 0.86 | · | 1.1 | 14 | · | -11
O=C(O)c1cc(O)c2c(c1)C(=O)c1cc(O)cc(O)c1C2=O | 0.6 | 13 | 0.83 | 40* | 0.9 | 17
Cc1ccc(C(=O)OCCOc2cccc(Cl)c2)cc1S(=O)(=O)N1CCOCC1 | 0.96 | · | 1 | 4 | · | -5
COc1ccc(S(=O)(=O)N(C)C[C@H]2Oc3ccc(NS(=O)(=O)c4ccc(F)cc4)cc3C(=O)N([C@H](C)CO)C[C@@H]2C)cc1 | 1 | · | 1 | -2 | · | -4
CCN(CC)S(=O)(=O)c1ccc(NC(=O)CCC2CCCCC2)cc1 | · | -128 | · | · | 2.3* | ·
O=C(CSc1nnc(-c2ccc3c(c2)OCO3)o1)Nc1c(F)cccc1F | 0.45 | · | 1.2 | 55* | · | -22
O=C(NCCCN1CCCC1=O)C1CCN(S(=O)(=O)c2c(Cl)cccc2Cl)CC1 | 0.94 | · | 0.92 | 6 | · | 8
O=C(Nc1ccc(Cl)c(Cl)c1)Nc1cc(C(=O)NC2CC2)ccc1Cl | 2.2* | 3 | 1.1 | -116 | 1 | -15
CN(Cc1ccc(Br)s1)C(=O)CNC(=O)c1ccc2c(c1)OCO2 | 1 | · | 0.9 | -4 | · | 10
COc1cccc(-c2nn(-c3ccccc3)cc2C(=O)OCC(=O)Nc2ncc(Cl)cc2Cl)c1 | 0.89 | -97 | 0.87 | 11 | 2* | 13
CCN(CC(=O)Nc1ccccc1SC)Cc1nc2ccccc2c(=O)[nH]1 | 0.97 | · | 1.4 | 3 | · | -39
CNC(=S)NNC(=O)c1cccn(Cc2ccc(Cl)c(Cl)c2)c1=O | 0.78 | -19 | 1.8 | 22 | 1.2 | -81
S=C(Nc1cc(Cl)cc(Cl)c1)NC1CCN(Cc2ccccc2)CC1 | 3.2* | · | 0.92 | -221 | · | 8
C=CCn1c(=O)/c(=C/c2ccc(C)o2)s/c1=C(/C#N)C(=O)c1ccccc1 | 0.58 | 19 | 0.81 | 42* | 0.8 | 19
CSc1ccccc1NC(=O)Nc1cccc(Cl)c1 | 2.1* | 6 | 0.91 | -113 | 0.9 | 9
CN(C)c1ccc(/C=C/c2ccc3ccccc3[n+]2C)cc1 | 0.58 | 17 | 0.93 | 42* | 0.8 | 7
CC(=O)Nc1ccc(NC(=O)CSc2nnc(-c3cc(C)[nH]n3)n2N)cc1 | 0.89 | · | 0.93 | 12 | · | 7
COc1cccc(NC(=O)Nc2ccc(CC(=O)O)cc2)c1 | 0.92 | -4 | 1 | 8 | 1 | -1
CCOc1ccccc1NC(=O)NCCc1c[nH]c2ccccc12 | 1.2 | · | 1.2 | -21 | · | -20
